Reference: ChEMBL document CHEMBL2046293, “Design, synthesis, and biological evaluation of conformationally constrained analogues of naphthol AS-E as inhibitors of CREB-mediated gene transcription” (J Med Chem, 2012)

Legend:
[1] = Inhibition of CREB kinase-inducible domain/CREB binding protein KID-interacting domain interaction after 20 to 24 hrs by luciferase reporter gene assay
[2] = Inhibition of CREB expressed in HEK293T cells assessed as inhibition of forskolin-stimulated CRE transcription incubated for 30 mins prior to forskolin-stimulation measured after 4.5 hrs by luciferase reporter gene assay; assay type: cell-based; settings: HEK-293T
How it was run: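 HEK293T cells transfected with pCRE-RLuc (Lipofectamine 2000), replated after 3 h at 1-2 × 10^4 cells/well and attached overnight. Compounds at various concentrations added 30 min before forskolin (10 μM final), then 4.5 h at 37 °C. Lysate Renilla luciferase read with benzyl-coelenterazine (pH 7.4, 10 μg/mL), normalized to Bradford-dye protein (RLU/μg). IC50 from non-linear regression.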

`O=C(Nc1ccc(Cl)cc1)c1cc2ccccc2cc1O` gave an IC50 [1] of 2.9 µM and an IC50 [2] of 2.29 µM.

For `O=c1[nH]c2cc3ccccc3cc2c(=O)n1-c1ccc(Cl)cc1`, the IC50 [1] was > 50 µM and the IC50 [2] was > 50 µM.

With `Cn1nc(Nc2ccc(Cl)cc2)c2cc3ccccc3cc21` the IC50 [1] was 5.19 µM and the IC50 [2] was > 50 µM.

`Clc1ccc(Nc2n[nH]c3cc4ccccc4cc23)cc1` showed an IC50 [1] of 8.74 µM and an IC50 [2] of 4.75 µM.

In the case of `Clc1ccc(Nc2noc3cc4ccccc4cc23)cc1`, the IC50 [1] is reported as > 50 µM and the IC50 [2] is reported as 24.4 µM.

`Clc1ccc(Nc2ncnc3cc4ccccc4cc23)cc1` showed an IC50 [1] of 9.46 µM and an IC50 [2] of 19 µM.

In the case of `O=c1oc2cc3ccccc3cc2c(=O)n1-c1ccc(Cl)cc1`, the IC50 [1] is reported as > 50 µM and the IC50 [2] is reported as 30.8 µM.
